From the RNAGym collection of RNA variant scans (doi:10.1126/science.aae0568)
This sample holds only a part of the variants without activity.

B1: tRNA (parent)
chain: GUUCCGUUGGCGUAAUGGUAACGCGUCUCCCUCCUAAGGAGAAGACUGCGGGUUCGAGUCCCGUACGGAACG

Variants of: B1
Assay: yeast fitness relative to wild type (ratio to wild type); higher = fitter; tRNA-Arg(CCU), competitive growth, 37 C, YPD
Outline: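 For this measurement, the tRNA-Arg(CCU) gene was varied by chemical synthesis at a 3% per-site mutation rate across 69 sites, and each variant was placed at the native genomic locus in Saccharomyces cerevisiae. The pooled strains went through a 24-hour competition in YPD at 37°C in six parallel replicates, with amplicons from start and end populations read by 100-nucleotide paired-end sequencing. Darwinian fitness relative to wild type followed from the change in each genotype's frequency. Genotypes needed ≥ 100 starting reads, and estimates < 0.5 were set to 0.5.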

Compared with G9C C27A, G9C C27G is lower in yeast fitness: 0.732 for the first, 0.581 for the second.

G9C C30G U53C and G9C C22A C34A cannot be ordered by yeast fitness: ≤ 0.5 for the first, ≤ 0.5 for the second.

First: G9A U28G A40C A42G A69C
Second: G9A U13A U19C C30U C61A
The yeast fitness of the first is higher: 0.963 for the first, ≤ 0.5 for the second.

Compared with G9C A14C G44C A57C, G9C A14C G44C A57U is lower in yeast fitness: 0.573 for the first, ≤ 0.5 for the second.

First: G9C A69C
Second: G9C A69U
The yeast fitness of the first is lower: 0.821 for the first, 0.841 for the second.

G9A G38C G41C U54A and G9C A15G C33U A36C G39C C46G G51C cannot be ordered by yeast fitness: ≤ 0.5 for the first, ≤ 0.5 for the second.

G9C A42U C61U U64A A69G and G9C C34U C55A A57C cannot be ordered by yeast fitness: ≤ 0.5 for the first, ≤ 0.5 for the second.

Going from G9C C29U A70G to G9A U28C C55G C62G, the yeast fitness falls from 0.602 to ≤ 0.5.

First: G9C C27U U47C C55U C62G A65G A69U
Second: G9C A21U C31G A40C C62U U64C
The yeast fitness of the first is lower: ≤ 0.5 for the first, 0.518 for the second.

Going from G9A U32A G48C to G9C C24G C60U U64A, the yeast fitness falls from 0.531 to ≤ 0.5.

First: G9A G50C A69U
Second: G9A G58C
The yeast fitness of the first is lower: 0.752 for the first, 0.895 for the second.

G9C C24G and G9C C24A cannot be ordered by yeast fitness: ≤ 0.5 for the first, ≤ 0.5 for the second.

Compared with G9A G38A A65U, G9C C31G A40C A45C G48C is higher in yeast fitness: 0.565 for the first, 0.668 for the second.

First: G9C C11G G56A
Second: G9C A15C C46U
The yeast fitness of the first is lower: ≤ 0.5 for the first, 0.592 for the second.

First: G9C C22G C33G G63C A70G
Second: G9C A40U A65C
The yeast fitness of the first is higher: 0.6 for the first, 0.531 for the second.

G9C C24U U26G U54G and G9C A14G U47C cannot be ordered by yeast fitness: ≤ 0.5 for the first, ≤ 0.5 for the second.

G9C G10C C29G C66U and G9C A57U C62G cannot be ordered by yeast fitness: ≤ 0.5 for the first, ≤ 0.5 for the second.

First: G9C A36U A40U G44A G63A A69C
Second: G9A G51A
The yeast fitness of the first is lower: ≤ 0.5 for the first, 0.919 for the second.

First: G9A U19C G23C U59A G68C
Second: G9C A14U G50C
The yeast fitness of the first is lower: ≤ 0.5 for the first, 0.682 for the second.

Going from G9A U28A G41C A65C G67C to G9C A20C A45G C46G G50A, the yeast fitness falls from 0.579 to ≤ 0.5.

Compared with G9A U19G, G9A U19C is higher in yeast fitness: 0.848 for the first, 0.983 for the second.

Compared with G9A U19A, G9C C11A G23A A37U C60U is lower in yeast fitness: 1.04 for the first, ≤ 0.5 for the second.

Compared with G9C C27U C33G A37G, G9A G52C is higher in yeast fitness: ≤ 0.5 for the first, 0.641 for the second.

First: G9C A14C A57G
Second: G9A G50C C62G C66U
The yeast fitness of the first is lower: ≤ 0.5 for the first, 0.687 for the second.

Going from G9A U54G to G9A G56C, the yeast fitness rises from 0.552 to 0.563.

Compared with G9A U13A C46U, G9C C30A U35C C46G U54C G67C is lower in yeast fitness: 0.708 for the first, ≤ 0.5 for the second.

G9C A15G G17A C27A C31G G50A and G9C C66A cannot be ordered by yeast fitness: ≤ 0.5 for the first, ≤ 0.5 for the second.

First: G9C C66U
Second: G9A U28A A65U
The yeast fitness of the first is higher: 0.621 for the first, ≤ 0.5 for the second.

First: G9A G41C
Second: G9C A14U C24G U35G C61G G68C
The yeast fitness of the first is higher: 0.899 for the first, ≤ 0.5 for the second.

First: G9C A42C G68C
Second: G9A U32C A43G G52A C61G
The yeast fitness of the first is lower: 0.542 for the first, 0.63 for the second.

G9A U28C C49A and G9C C11G C24U C31U U59A cannot be ordered by yeast fitness: ≤ 0.5 for the first, ≤ 0.5 for the second.

First: G9C A40U C46U
Second: G9C A20U C27G C49U
The yeast fitness of the first is lower: 0.511 for the first, 0.55 for the second.

G9C C24G A65C and G9C A36G C62U cannot be ordered by yeast fitness: ≤ 0.5 for the first, ≤ 0.5 for the second.

Compared with G9C C34U A45C G48C, G9C C60G is higher in yeast fitness: ≤ 0.5 for the first, 0.53 for the second.

First: G9C C60U
Second: G9C A40G A42G A57U
The yeast fitness of the first is higher: 0.618 for the first, ≤ 0.5 for the second.

Going from G9C A15U G17A A37U A45C to G9A G56A G67A, the yeast fitness rises from ≤ 0.5 to 0.632.

Going from G9A U19G A37C A43U C46G G68A to G9C C46U C49U, the yeast fitness rises from ≤ 0.5 to 0.692.

Compared with G9A G48A G63A A69U, G9C A21C is lower in yeast fitness: 0.764 for the first, 0.652 for the second.

First: G9C A21G
Second: G9C A21U
The yeast fitness of the first is higher: 0.669 for the first, 0.509 for the second.

Going from G9C C46U A57C to G9C C29U A36U G63A G67A, the yeast fitness falls from 0.662 to ≤ 0.5.

G9C C24U C34A G44C C46U G48A A69G and G9C C29G C34G C60G C62U cannot be ordered by yeast fitness: ≤ 0.5 for the first, ≤ 0.5 for the second.

First: G9C C31A C49G
Second: G9C A14U
The yeast fitness of the first is higher: 0.574 for the first, 0.509 for the second.
